Key:
[1] = tested on: Human immunodeficiency virus 1; assay: Antiviral activity against HIV1 3B replication in human MT2 cells exposed to light assessed as inhibition of p24 production after 4 days by ELISA; conditions: Human immunodeficiency virus 1, 3B, MT2, 96 h
[2] = tested on: Human immunodeficiency virus 1; assay: Antiviral activity against HIV1 3B replication in human MT2 cells under dark condition assessed as inhibition of p24 production after 4 days by ELISA; conditions: Human immunodeficiency virus 1, 3B, MT2, 96 h
[3] = tested on: Human immunodeficiency virus 1; assay: Antiviral activity against HIV1 isolate 94UG103 replication in human PBMC assessed as inhibition of p24 production after 7 days by ELISA; conditions: Human immunodeficiency virus 1, isolate 94UG103, 168 h
MT2 = assay: Cytotoxicity against human MT2 cells after 4 days by XTT assay; format: cell-based; conditions: mt2, 96 h
Summary of the method: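 Graded compound concentrations mixed with equal volume of MT-2 cells (5×10^5/mL), 37 °C for 4 days. XTT (1 mg/mL) with 0.02 μM phenazine methosulphate added, absorbance at 450 nm read after 4 h; CC50 calculated with CalcuSyn.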

[4] = Selectivity index, ratio of CC50 for human MT2 cells to EC50 for HIV1 3B replication in human MT2 cells exposed to light; format: toxicity, cell-based; conditions: read-out: Ratio CC50/EC50

Structure (SMILES)	EC50 [1] [nM]	EC50 [2] [nM]	EC50 [3] [nM]	CC50 (MT2) [nM]	selectivity ratio [4]
Cc1ccc(-c2ccc(/C=C3\SC(=S)N(CCc4ccccc4)C3=O)o2)cc1C(=O)O	99	31	70	42100	426
O=C(O)c1cccc(-c2ccc(/C=C3\SC(=S)N(CCc4ccccc4)C3=O)o2)c1F	94	59	801	78300	835
COc1ccc(-c2ccc(/C=C3\SC(=S)N(CCc4ccccc4)C3=O)o2)cc1C(=O)O	1300	266	2230	28700	22
O=C(O)c1cc(-c2ccc(/C=C3\SC(=S)N(CCc4ccccc4)C3=O)o2)ccc1O	1280	261	2660	14800	12
Cc1c(C(=O)O)cncc1-c1ccc(/C=C2\SC(=S)N(CCc3ccccc3)C2=O)o1	390	538	4040	78900	202
O=C(O)c1cc(-c2ccc(/C=C3\SC(=S)N(CCc4ccccc4)C3=O)o2)cnc1Br	268	227	353	5530	40
O=C(O)c1cc(-c2ccc(/C=C3\SC(=S)N(CCc4ccccc4)C3=O)o2)ccc1F	71	291	246	27000	380
CCc1ccc(-c2ccc(/C=C3\SC(=S)N(CCc4ccccc4)C3=O)o2)cc1C(=O)O	81	30	177	17400	215
O=C(O)c1cncc(-c2ccc(/C=C3\SC(=S)N(CCc4ccccc4)C3=O)o2)c1	42	71	442	38400	915
O=C(O)c1cc(-c2ccc(/C=C3\SC(=S)N(CCc4ccccc4)C3=O)o2)ccc1Br	317	158	165	3290	10
O=C(O)c1cccc(-c2ccc(/C=C3\SC(=S)N(CCc4ccccc4)C3=O)o2)c1Cl	64	78	33	6730	105
Cc1c(C(=O)O)cccc1-c1ccc(/C=C2\SC(=S)N(CCc3ccccc3)C2=O)o1	43	92	648	26800	624
O=C(O)c1cc(-c2ccc(/C=C3\SC(=S)N(CCc4ccccc4)C3=O)o2)ccc1Cl	51	17	73	16800	330
O=C(O)c1cccc(-c2ccc(/C=C3\SC(=S)N(CCc4ccccc4)C3=O)o2)c1	44	98	74	19400	440
O=C(O)c1cc(-c2ccc(/C=C3\SC(=S)N(CCc4ccccc4)C3=O)o2)cnc1Cl	232	1010	598	38400	165
